In the library only some 2.3% were active in any assay of this set; here they are far more common.
V1aR counter – counter-screen for oxytocin receptor agonists: human V1a receptor agonists | P37288 | CHO-V1R cells, Fluo-8 calcium fluorescence, agonist mode; 0% DMSO, 100% 3 nM vasopressin | activation, % at 3 µM | 0.25% of 320,000 active;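 active = activation above the mean activation of all tested compounds plus 3 SD, per screening run, cut at about 20% in these data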;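 note: signal is peak over basal fluorescence ratio across a 100 second FLIPR read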
TAAR1 antagonist – human TAAR1 antagonism. AID 624466. CHO RD-HGA16 TAAR1, Fluo-8 calcium fluorescence, antagonist. 1.5% of 360,000 active. inhibition, % at 3 µM;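 active = inhibition above a per-plate cutoff, the mean inhibition of test compounds on that plate plus 3 SD, cut at about 49% in these data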
Target sequence (Q96RJ0 whole entry, looked up): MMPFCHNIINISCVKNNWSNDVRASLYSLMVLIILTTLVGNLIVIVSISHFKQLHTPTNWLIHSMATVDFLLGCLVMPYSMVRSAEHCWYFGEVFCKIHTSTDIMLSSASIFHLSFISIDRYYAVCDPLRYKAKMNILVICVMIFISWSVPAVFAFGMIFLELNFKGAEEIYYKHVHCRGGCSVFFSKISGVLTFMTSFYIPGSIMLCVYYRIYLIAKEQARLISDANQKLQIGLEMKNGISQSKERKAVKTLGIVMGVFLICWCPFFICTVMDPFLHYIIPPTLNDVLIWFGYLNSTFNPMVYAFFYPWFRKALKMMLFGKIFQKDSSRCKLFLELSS
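Test system: hTAAR1-expressing CHO RD-HGA16 cells, Gα16-coupled; Probe or stimulus: EC80 β-phenethylamine stimulus; Compound dosing: single nominal final test compound concentration of 3 µM; Timing: 140 s kinetic read after compound, 140 s after agonist; Signal: Fluo-8 calcium-sensitive fluorescence; Measure: % inhibition of agonist calcium response; Controls: DMSO and EC80 PEA controls.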
OXTR potentiator – potentiates the human oxytocin receptor response; P30559; CHO-OTR cells, Fluo-8 calcium fluorescence, potentiator mode; 0% = oxytocin EC15, 100% = EC100; activation, % at 3 µM; 0.061% of 320,000 active; AID 2445;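 active = activation above that plate's cutoff, the mean activation of tested compounds plus 3 SD, cut at about 6.6% in these data, passing the limit was not always enough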
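Replication – single well per compound, singlicate · Assay system – CHO cell line stably expressing human OTR · Timing – 6 min pre-incubation, 100 s read · Measure – normalized max/min fluorescence ratio, % activation · Doses – 3.0 µM, one dose · Detection – Fluo-8 calcium dye fluorescence · Probe or stimulus – oxytocin near EC15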
OXTR agonist – human OXTR agonism. activation, % at 3 µM. P30559. CHO-OTR cells, Fluo-8 calcium fluorescence; normalized: DMSO 0%, oxytocin 100%. 0.32% of 320,000 active. AID 2435;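 active = activation above the mean of all tested compounds plus 3 SD, cutoff set per screening run, cut at about 20% in these data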;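 note: peak over basal fluorescence ratio from a 100 s FLIPR kinetic read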
TAAR1 ag – human TAAR1 agonism. Q96RJ0. CHO RD-HGA16 TAAR1, Fluo-8 calcium fluorescence; vehicle wells 0%, saturating PEA agonist 100%. activation, % at 3 µM. 0.99% of 360,000 active. AID 624467;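 active = activation above the mean activation of all test compounds in the run plus 3 SD, cut at about 38% in these data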
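Benchmarks: low control DMSO, high control PEA (EC100); System: CHO RD-HGA16 cells carrying human TAAR1 plus Gα16; Detection: Fluo-8 fluorescence, 5 s baseline then 140 s kinetic read; Schedule: 17-24 h plating, Fluo-8 75 min 37 °C, 30 min RT; Read-out basis: % activation from peak over basal fluorescence ratio, DMSO-to-PEA scaled.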
TAAR1 ag confirm – confirmation of human TAAR1 agonists; shares compounds with TAAR1 ag; CHO RD-HGA16 TAAR1, Fluo-8 calcium fluorescence; scaled: DMSO 0%, maximal phenethylamine 100%; activation, % at 3 µM; 82% of 2,400 active;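 active = activation above a cutoff set at the run's mean compound activation plus 3 SD, cut at about 39% in these data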
Ga16 nonsel ag – nonselective agonist in parental cells, TAAR1 agonist counter-screen; 50% of 2,400 active; AID 651787; activation, % at 3 µM; shares compounds with TAAR1 ag; CHO-Ga16 parental, Fluo-8 calcium fluorescence; normalized to maximal ATP response, DMSO zero;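 active = activation above the run cutoff, the mean activation over all tested wells plus 3 SD, cut at about 12% in these data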
TAAR1 desensitize – counter-screen for human TAAR1 agonists: agonists that desensitize TAAR1 | inhibition, % at 3 µM | 46% of 2,400 active | CHO RD-HGA16 hTAAR1, Fluo-8 calcium, beta-PEA response inhibition | shares compounds with TAAR1 ag;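 active = inhibition above the run cutoff, the mean inhibition of all test compounds plus 3 SD, cut at about 49% in these data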;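 note: beta-PEA stimulus applied at its EC80; loss of beta-PEA calcium signal after compound pretreatment read as receptor desensitization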
Ga16 antag count – nonselective Ga16 antagonism, counter-screen; 39% of 2,400 active; CHO-Ga16 ATP-induced calcium, Fluo-8 fluorescence; inhibition, % at 3 µM; shares compounds with TAAR1 ag;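 active = inhibition above the plate's mean compound inhibition plus 3 SD, computed per plate, cut at about 22% in these data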
Of the large screens only hits and unclear results are named; the others gave an inactive call (follow-up assays come after a bar, where shown).

CCCCCc1nc2ccccc2c(=O)n1-c1ccccc1[N+](=O)[O-]	none
c1ccc(CCN2CCC3CCNC3C2)cc1 (configuration not stated)	none (no result: V1aR counter, OXTR potentiator, OXTR agonist)
COc1ccc(CCNCc2ccc(Br)cc2)cc1OC	none
CSCCC(c1nnnn1C(C)(C)C)N1CCC2(CC1)C(=O)NCN2c1ccccc1 (configuration not stated)	none (no result: V1aR counter, OXTR potentiator, OXTR agonist)
C=CCOC(=O)N1Cc2ccccc2-n2nncc2C1	none (no result: V1aR counter, OXTR potentiator, OXTR agonist)
CN1CN(c2ccccc2)C2(CCN(CCCSc3ccccc3NC(=O)/C=C/c3ccccc3)CC2)C1=O	TAAR1 antagonist 102, TAAR1 ag 122 (no result: V1aR counter, OXTR potentiator, OXTR agonist) | TAAR1 ag confirm 125 | Ga16 nonsel ag 97 | TAAR1 desensitize 107 | Ga16 antag count 97
O=C(CSC1c2ccccc2-c2ccccc21)N/N=C/c1ccccc1O	none
O=C(NCCN1CCC2(CC1)C(=O)NCN2c1ccccc1)c1cccc(F)c1	TAAR1 antagonist 74, TAAR1 ag 60 (no result: V1aR counter, OXTR potentiator, OXTR agonist) | TAAR1 ag confirm 39 | Ga16 nonsel ag 21 | TAAR1 desensitize 54 | Ga16 antag count 31
CN1/C(=C\C=C2C(=O)NC(=S)NC2=O)C(C)(C)c2ccccc21	TAAR1 antagonist 95, TAAR1 ag 308 (no result: V1aR counter, OXTR potentiator, OXTR agonist) | TAAR1 ag confirm 191 | Ga16 nonsel ag 208 | TAAR1 desensitize 90 | Ga16 antag count 92
Oc1ccccc1CN(CCc1ccccc1)Cc1ccccc1	TAAR1 ag 49 | TAAR1 ag confirm 75 | Ga16 nonsel ag 16 | TAAR1 desensitize 89 | Ga16 antag count inactive
COc1ccc2[nH]c3c(c2c1)CCNC3	TAAR1 ag 44 | TAAR1 ag confirm 59 | Ga16 nonsel ag inactive | TAAR1 desensitize inactive | Ga16 antag count inactive
Nc1ccc2nonc2c1[N+](=O)[O-]	TAAR1 ag 72 | TAAR1 ag confirm inactive | Ga16 nonsel ag 25 | TAAR1 desensitize inactive | Ga16 antag count inactive
S=C(NCCc1ccccc1)N1Cc2ccccc2-n2nncc2C1	none (no result: V1aR counter, OXTR potentiator, OXTR agonist)
Cc1ccc2nc(-c3ccc(CN4CCC(n5c(=O)[nH]c6cc(Cl)ccc65)CC4)cc3)c(-c3ccccc3)nc2c1	none (no result: V1aR counter, OXTR potentiator, OXTR agonist)
Cc1ccccc1CCNCc1ccc(Br)cc1	TAAR1 antagonist 50, TAAR1 ag 71 | TAAR1 ag confirm 93 | Ga16 nonsel ag 14 | TAAR1 desensitize 67 | Ga16 antag count inactive
Cc1ccc(CN2CCC3CCC(C3)C2)c(O)c1 (configuration not stated)	none (no result: V1aR counter, OXTR potentiator, OXTR agonist)
O=C(NCCN1CCC2(CC1)C(=O)NCN2c1ccccc1)c1ccc(F)c(F)c1	TAAR1 antagonist 103, TAAR1 ag 110 (no result: V1aR counter, OXTR potentiator, OXTR agonist) | TAAR1 ag confirm 102 | Ga16 nonsel ag 67 | TAAR1 desensitize 104 | Ga16 antag count 87
CCOC(=O)c1c(-n2c(C)cc(C=C3C(=O)NC(=O)NC3=O)c2C)sc2c1CCCC2	TAAR1 ag 47 | TAAR1 ag confirm 53 | Ga16 nonsel ag 28 | TAAR1 desensitize inactive | Ga16 antag count 38
CC1(C)OC(c2ccccc2)=C/C(=C/C=C2C(=O)NC(=S)NC2=O)O1	TAAR1 antagonist 109, TAAR1 ag 111 | TAAR1 ag confirm 79 | Ga16 nonsel ag 72 | TAAR1 desensitize 105 | Ga16 antag count 100
CN(c1ccc(O)cc1)c1ccc([N+](=O)[O-])c2nonc12	none (no result: V1aR counter, OXTR potentiator, OXTR agonist)
CCCCCc1nc2c(c(=O)c3ccccc3n2C)c(=O)n1C1CCCCCC1	TAAR1 antagonist 85, TAAR1 ag 125 | TAAR1 ag confirm 122 | Ga16 nonsel ag 96 | TAAR1 desensitize 93 | Ga16 antag count 85
